# This is a sample that favours compounds with a hit; in the whole collection about 2.3% have one here.
# SIAE inh: human SIAE inhibitors, primary screen, biochemical, fluorescence polarization, FP-Rh probe, 1536-well HTS; SIAE FP-Rh probe binding; AID 1053197, 2014; inhibition, % at 9.66 µM; Sialate O-acetylesterase (Homo sapiens), Q9HAT2; 370,000 tested, 0.69% active;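 active means inhibition above a cutoff: mean of compounds within the control limits plus 3 SD of those, cut at about 17% in these data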
# HTRA1 inh: HTRA1 serine protease inhibitors, primary screen, biochemical, fluorescence polarization, HTS | 340,000 tested, 0.5% active | inhibition, % at 5.96 µM | recombinant HTRA1, FP-rhodamine activity-based probe | Q92743; in the data active means inhibition above about 36%
# pPAFAH inh: pPAFAH enzyme inhibitors, primary screen, biochemical, fluorescence polarization, human | Platelet-activating factor acetylhydrolase (Homo sapiens), Q13093 | recombinant pPAFAH, FP-rhodamine probe fluorescence polarization | inhibition, % at 3.39 µM | 330,000 tested, 1.5% active;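 active means inhibition above the mean inhibition across the screen plus 3 SD, cut at about 25% in these data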;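 further: inhibitors block binding of the rhodamine activity-based probe so polarization drops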
# Target sequence (Q13093 whole entry, looked up): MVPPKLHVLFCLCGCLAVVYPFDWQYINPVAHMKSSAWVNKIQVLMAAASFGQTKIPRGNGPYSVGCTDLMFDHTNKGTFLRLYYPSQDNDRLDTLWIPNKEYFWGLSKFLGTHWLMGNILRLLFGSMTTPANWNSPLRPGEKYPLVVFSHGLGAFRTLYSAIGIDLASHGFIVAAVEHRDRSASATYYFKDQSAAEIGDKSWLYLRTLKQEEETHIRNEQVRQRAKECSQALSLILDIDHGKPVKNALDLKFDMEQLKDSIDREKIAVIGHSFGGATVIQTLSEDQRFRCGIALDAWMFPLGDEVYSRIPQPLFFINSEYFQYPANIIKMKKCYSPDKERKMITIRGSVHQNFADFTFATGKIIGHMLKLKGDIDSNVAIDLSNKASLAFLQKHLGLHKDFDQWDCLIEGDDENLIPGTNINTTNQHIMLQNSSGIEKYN
# mABHD4 FP: ABHD4 inhibitors, primary screen, biochemical, fluorescence polarization, mouse; 370,000 tested, 0.54% active; inhibition, % at 8.92 µM; (Lyso)-N-acylphosphatidylethanolamine lipase (Mus musculus), Q8VD66; purified mABHD4, FP-Rh probe fluorescence polarization;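 active means inhibition exceeding the mean over every tested compound plus 3 SD, cut at about 30% in these data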
#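 Assay system: mouse ABHD4 enzyme, wild type / Also added: fluorescent activity-based probe FP-Rh / Doses: single nominal dose of 8.92 µM, 0.89% DMSO final / Timing: 45 min compound pre-incubation plus 60 min probe step, 25 °C / Signal: FP readout, ex 525 nm / em 598 nm / Control set: S159A mutant/DMSO as 100%, compound-well median as 0%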
# TCR-CD3 inh: inhibitors of human TCR-CD3 interaction, primary screen, biochemical, fluorescence, TAMRA-labeled TCR probe | T-cell receptor (TCR) | 360,000 tested, 0.37% active | inhibition, % at 9.4 µM;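 further: recombinant mutant TCR 2C K166C tagged with TAMRA read by polarization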
# BSA probe FL: compounds interfering with TAMRA-BSA probe, counter-screen for TCR-CD3 interaction inhibitor project, biochemical, fluorescence, TAMRA-labeled BSA. shares compounds with TCR-CD3 inh. AID 652035, 2013. 1,200 tested, 10% active. inhibition, % at 9.4 µM. TAMRA-labeled BSA probe fluorescence counterscreen; in the data active means inhibition above about 23%
# TCR-CD3 conf: TCR-CD3 interaction inhibitors, retest, confirmation, biochemical, fluorescence, TAMRA-labeled TCR probe | shares compounds with TCR-CD3 inh | TAMRA-labeled TCR probe fluorescence binding assay | inhibition, % at 9.4 µM | 1,200 tested, 48% active | AID 652036, 2013
# A number is an active result; 0 = inactive; - = not tested or not shown. Unless noted, no stated cut-off is given here; in the data, active means inhibition above about 19%; inactive means the rest.
SMILES,SIAE inh,HTRA1 inh,pPAFAH inh,mABHD4 FP,TCR-CD3 inh,BSA probe FL,TCR-CD3 conf
O=C1NC[C@H](Cc2ccc(O)cc2)N(CCc2cccc(F)c2)C1=O,0,-,-,0,64,0,0
COc1cc(/C=N/NC(=O)COc2ccc(Cl)cc2)ccc1OS(=O)(=O)c1ccc(C)cc1,0,0,0,0,56.6,0,35.8
CN(N=Cc1ccccc1O)c1ccc2ccccc2n1,0,0,-,0,20,0,0
Cc1ccc2c(CC(=O)NNC(=O)c3ccccc3O)coc2c1,0,0,0,0,20,0,21
Cc1cccc(/C=N/NC(=O)c2ccc3c(c2)OCCO3)c1O,0,0,0,0,19.1,0,0
Cc1ccc(Cl)cc1NS(=O)(=O)c1ccccc1,0,0,-,0,0,-,-
O=C(CCc1nnc(CCCCc2ccccc2)o1)N1CCC(N2CCCC2)CC1,0,0,0,0,24,0,0
Cc1cc(C)c(-c2cc(NC(=O)COC(=O)c3ccc(NC(=O)CC#N)cc3)n(-c3ccccc3)n2)cc1C,0,0,0,0,61,0,43
Cc1ccc(-n2c(SCC(=O)c3ccc(F)cc3)nnc2-c2cnccn2)cc1,0,-,-,0,-,-,-
CC[C@@H](C)[C@H](NC(=O)OC(C)(C)C)c1nnc(S(=O)(=O)Cc2cc(C)ccc2C)o1,0,0,0,0,0,-,-
CCNc1ccccc(-c2ccc3ccccc3n2)c1=O,0,0,0,0,0,-,-
O=C(NNC(=O)c1ccc2ccccc2c1O)c1cccs1,0,0,0,0,39.6,0,32.8
O=C(CCNC(=O)c1ccccc1Cl)NNC(=O)c1ccccc1O,0,0,0,0,23,0,0
Cc1cc(/C=N/NC(N)=S)c(O)c(/C=N/NC(N)=S)c1,0,0,0,0,25,0,0
O=C(Nc1ccc2ccccc2c1)c1cn(-c2ccccc2)nc1-c1cccs1,0,0,0,0,89.3,0,38.2
CCCCCN(C(=O)CCc1cn(CCCCC)c2ccccc12)c1ccc(Oc2cccnc2)cc1,0,-,-,0,0,-,-
CCCCNC(=O)C[C@H]1C[C@@]2(C(=O)OC)C(=C[C@H](C(C)C)O[C@@H]2C2CC2)N(CCC2=CCCCC2)C1=O,0,-,-,0,-,-,-
CCc1nc2ccc(C(=O)N3CCN(S(=O)(=O)CC)CC3)cn2c1N(CC)CCOC,0,-,-,0,0,-,-
COc1ccc(-c2cnnn2-c2ccc(NC(=O)c3ccc(S(=O)(=O)N4CCCCC4)cc3)cc2)cc1OC,0,0,0,0,19.5,0,22.8
Cc1ccc(OC2CCN(C(=O)[C@H]3O[C@@H](n4cnc5c(N)ncnc54)[C@H](O)[C@@H]3O)CC2)cc1,0,-,-,0,0,-,-
CCC(CC)C(=O)NCCc1ccc(OC)c(OC)c1,0,0,0,0,0,-,-
Cc1ccc(S(=O)(=O)N2CCC(=O)N([C@H](CO)Cc3ccccc3)CC2)cc1,0,-,-,0,0,-,-
C=CCNC(=O)CN(C(=O)Cc1ccc(Cl)cc1)c1cccc(Br)c1,0,-,-,0,-,-,-
O=C(NC(=S)NNC(=O)c1cccs1)c1ccccc1,0,0,0,0,22.0,0,25.4
O=c1c(CO)cc(CO)cc(CO)c1O,0,0,0,0,30.7,0,22.4
SMILES,SIAE inh,HTRA1 inh,pPAFAH inh,mABHD4 FP,TCR-CD3 inh,BSA probe FL,TCR-CD3 conf
O=C(CSc1nc2ccccc2s1)N/N=C/c1cc([N+](=O)[O-])ccc1O,0,0,0,0,34,0,31
O=c1cc(-c2ccc(O)cc2)oc2cc(O)c(C3OC(CO)C(O)C(O)C3O)c(O)c12 (stereo not drawn),0,0,0,0,28,0,20
Cc1cccc2sc(NC(=O)C3CCCO3)nc12 (stereo not drawn),0,0,0,0,0,-,-
COc1ccccc1/C=N\NC(=O)c1cccc(S(=O)(=O)N(C)C)c1,0,-,-,0,-,-,-
CN(C)C(C(=O)Nc1cc(Cl)cc(Cl)c1)c1ccccc1 (stereo not drawn),0,0,0,0,135.2,0,0
CC(C)(C)N1C(=O)c2ccccc2NC(=O)C1C(=O)NCCc1ccccc1F (stereo not drawn),0,-,-,0,0,-,-
COc1cccc(NC(=O)CN(C)C(=O)/C=C/c2cn(-c3ccccc3)nc2-c2ccc(C)cc2)c1,0,0,0,0,36,32,63
CCCC[C@H]1C2CC(OC(=O)NCCCC(=O)OCC)C(C2)[C@H]2CCCCN21 (stereo partly drawn),0,-,-,0,-,-,-
COc1cc(-c2nc3ccccn3c2/N=C/c2cccc(OC)c2O)ccc1O,0,0,0,0,0,-,-
Cc1ccccc1CNC(=O)c1csc([C@@H]2C[C@H](O)[C@@H](CO)O2)n1,0,-,-,0,0,-,-
C=CCC(NC(=O)N(C)C)(C(C)=O)C(=O)OC (stereo not drawn),0,-,-,0,0,-,-
Oc1ccc(/C=N/N=C/c2ccc(O)c(O)c2)cc1O,0,0,0,0,51,0,67
CCOC(=O)CS(=O)(=O)c1nc(-c2ccccc2)cc(C(F)(F)F)n1,0,0,0,0,22,0,0
Cc1nn(CC(=O)NC2CCS(=O)(=O)C2)c(C)c1[N+](=O)[O-] (stereo not drawn),0,0,0,0,26.8,0,0
O=C(NCC(O)c1nc2ccccc2[nH]1)c1cc([N+](=O)[O-])ccc1F (stereo not drawn),0,-,-,0,0,-,-
O=c1[nH]c(C(Cl)Cl)nc2sc3c(c12)CCN(Cc1ccccc1)C3,0,0,0,0,25,0,0
CO[C@H]([C@H](C)/C=C/N(C)C=O)[C@@H](C)C(O)CC[C@H](C)[C@H](O)[C@H](C)[C@H]1OC(=O)/C=C/C(C)=C/C[C@H](O)C[C@@H]2C=CC[C@@H](C[C@H](OC)[C@@]3(CO3)[C@@H](OC)C[C@@H](OC)[C@@H]1C)O2 (stereo partly drawn),0,-,-,0,-,-,-
COC(=O)C1CN(C2CCCC2)CCS(=O)(=O)N1Cc1cn(Cc2ccc(OC)cc2)nn1 (stereo not drawn),0,-,-,0,-,-,-
CC(=O)Oc1ccc2occ(/C=N/c3cc(=O)[nH]c(=S)[nH]3)c(=O)c2c1,0,0,0,0,19,0,0

# Compound activity: PubChem, The Scripps Research Institute Molecular Screening Center
